A short description of series [1]: Cytotoxicity against human HepG2(2.2.15) cells. Format: cell-based. The settings on record: read-out: TC50 (the source's name).
Another series concerns Hepatitis B virus. Briefly: Antiviral activity against Hepatitis B virus infected in human HepG2.2.15 cells assessed as inhibition of viral DNA replication by semi-quantitative EIA. Particulars: HepG2 2.2.15. It counts as functional, organism-based. The method, boiled down: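 HepG2 2.2.15 cells, derived from hepatoblastoma HepG2 and stably transfected with HBV, were seeded in flat-bottomed tissue culture wells. They received eight consecutive daily doses of compound in RPMI1640 with 2% fetal bovine serum, with lamivudine as the positive control. HBV nucleic acids and proteins were analysed at the end of treatment (day 8).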

A short description of series [2]: Selectivity index, ratio of TC50 for human HepG2(2.2.15) cells to IC50 for Hepatitis B virus. It counts as toxicity. The settings on record: read-out: Selectivity Index.

Converted amounts (≈) assume the structure as drawn.

`CC(C)(C)OC(=O)N1CC(O)[C@@H](O)[C@H](O)[C@H]1n1ccc(=O)[nH]c1=O` (single isomer, unassigned): in series [1], the CC50 is > 1000 µg/mL.
Turning to `CC(C)(C)OC(=O)N1C[C@@H](O)[C@@H](O)[C@H](O)[C@H]1n1cnc2c(N)ncnc21`, the concentration for half-maximal inhibition (IC50) in the series with Hepatitis B virus worked out at 247 µg/mL (≈ 675 µM). Besides, the CC50 in series [1] was determined as 1000 µg/mL (≈ 2730 µM). Further, the selectivity ratio in series [2] amounted to 4.
Consider `CC(C)(C)OC(=O)N1C[C@@H](O)[C@@H](O)[C@H](O)[C@@H]1n1cnc2c(N)ncnc21`, for which the CC50 in series [1] stood at 1000 µg/mL (≈ 2730 µM).
Still for that read-out and setting: to `Cc1cn([C@H]2[C@@H](O)[C@H](O)[C@@H](O)CN2C(=O)OC(C)(C)C)c(=O)[nH]c1=O` belongs 1000 µg/mL (≈ 2800 µM).
The same measure, in the same setting: in the case of `CC(C)(C)OC(=O)N1C[C@H](O)[C@@H](O)[C@@H](O)[C@@H]1n1cc(F)c(=O)[nH]c1=O` it was 29 µg/mL (≈ 80.3 µM).
Turning to `CC(C)(C)OC(=O)N1C[C@@H](O)[C@@H](O)[C@H](O)[C@H]1n1cc(F)c(=O)[nH]c1=O`, the IC50 with Hepatitis B virus was 2.74 µg/mL (≈ 7.58 µM). Besides, the CC50 in series [1] came out at 37 µg/mL (≈ 103 µM). Further, in series [2], the selectivity ratio was 13.5.
As to `CC(C)(C)OC(=O)N1CC(O)[C@@H](O)[C@@H](O)[C@@H]1n1cnc2c(N)ncnc21` (single isomer, unassigned), the half-inhibitory concentration (IC50) in the series with Hepatitis B virus came out at 281 µg/mL (≈ 767 µM). The CC50 in series [1] was determined as 693 µg/mL (≈ 1890 µM). Also, the selectivity ratio in series [2] was 3.6.
Taken in the same sequence, the figures for `Cc1cn([C@H]2[C@H](O)[C@H](O)C(O)CN2C(=O)OC(C)(C)C)c(=O)[nH]c1=O` (single isomer, unassigned) were 33 µg/mL (≈ 92.4 µM), 577 µg/mL (≈ 1620 µM) and 17.5.
Turning to `Cc1cn([C@@H]2[C@@H](O)[C@H](O)C(O)CN2C(=O)OC(C)(C)C)c(=O)[nH]c1=O` (single isomer, unassigned), the CC50 in series [1] is > 1000 µg/mL.
On the same count and under the same terms, in the case of `Cc1cn([C@@H]2[C@@H](O)[C@H](O)[C@@H](O)CN2C(=O)OC(C)(C)C)c(=O)[nH]c1=O` it was 1000 µg/mL (≈ 2800 µM).
In the case of `CC(C)(C)OC(=O)N1C[C@@H](O)C(O)C(O)C1n1cnc2c(N)ncnc21` (single isomer, unassigned), the concentration for half-maximal inhibition (IC50) in the series on Hepatitis B virus was 316 µg/mL (≈ 862 µM). The CC50 in series [1] was found to be 1000 µg/mL (≈ 2730 µM). Besides, the selectivity ratio in series [2] came out at 3.2.
`Cc1cn([C@@H]2[C@H](O)[C@H](O)C(O)CN2C(=O)OC(C)(C)C)c(=O)[nH]c1=O` (single isomer, unassigned): the IC50 in the series on Hepatitis B virus was 93 µg/mL (≈ 260 µM). Besides, the CC50 in series [1] was determined as 430 µg/mL (≈ 1200 µM). Further, the selectivity ratio in series [2] was 4.6.
In the case of `CC(C)(C)OC(=O)N1CC(O)[C@@H](O)[C@H](O)[C@H]1n1cnc2c(N)ncnc21` (single isomer, unassigned), the CC50 in series [1] was > 1000 µg/mL.
As to `Nc1ccn([C@@H]2CS[C@H](CO)O2)c(=O)n1` [LAMIVUDINE], the IC50 in the series with Hepatitis B virus was 4.51 µg/mL (≈ 19.7 µM). Also, in series [1], the CC50 stood at 1000 µg/mL (≈ 4360 µM). Moreover, the selectivity ratio in series [2] is 222.
In the case of `CC(C)(C)OC(=O)N1CC(O)[C@@H](O)[C@H](O)[C@H]1n1cc(F)c(=O)[nH]c1=O` (single isomer, unassigned), in series [1], the CC50 was found to be 192 µg/mL (≈ 533 µM).
The same measure, in the same setting: in the case of `CC(C)(C)OC(=O)N1CC(O)[C@@H](O)[C@H](O)[C@H]1n1ccc(N)nc1=O` (single isomer, unassigned) it was > 1000 µg/mL.

What is called IC50 is the concentration at which inhibition is half-maximal.

(Values after ChEMBL document CHEMBL1641452, “Synthesis and in vitro anti-hepatitis B virus activity of six-membered azanucleoside analogues” (Bioorg Med Chem, 2011).)
